From PubChem BioAssay
The entries come from a sample that favours hits as a whole.
RORa inhibitor: RORA (human) inhibition; P35398; CHO-K1 Gal4-RORA LBD luciferase reporter, luminescence; inhibition, % at 10 µM; 0.43% of 65,000 active; AID 561;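 active = inhibition above the mean of all tested compounds plus 3 SD, cut at about 52% in these data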
Target sequence (P35398 whole entry, looked up, the tested form may be a part): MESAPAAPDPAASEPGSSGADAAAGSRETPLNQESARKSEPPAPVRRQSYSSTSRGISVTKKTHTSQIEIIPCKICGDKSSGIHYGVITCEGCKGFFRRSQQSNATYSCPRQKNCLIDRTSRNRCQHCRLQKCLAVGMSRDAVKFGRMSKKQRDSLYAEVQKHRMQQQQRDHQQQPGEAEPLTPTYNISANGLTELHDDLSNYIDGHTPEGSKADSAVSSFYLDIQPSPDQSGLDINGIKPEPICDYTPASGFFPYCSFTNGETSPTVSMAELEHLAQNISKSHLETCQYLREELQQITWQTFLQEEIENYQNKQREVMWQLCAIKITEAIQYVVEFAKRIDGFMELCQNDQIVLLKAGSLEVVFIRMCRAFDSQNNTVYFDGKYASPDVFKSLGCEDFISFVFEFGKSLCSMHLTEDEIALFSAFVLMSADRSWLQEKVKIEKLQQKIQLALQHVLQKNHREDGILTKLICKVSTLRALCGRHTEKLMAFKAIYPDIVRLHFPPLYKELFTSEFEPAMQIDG
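Test system: CHO-K1 cells with Gal4-hRORA LBD fusion and pG5-luc reporter | Timing: 20 h compound treatment, 37 °C | Detection: Luminescence from basal luciferase reporter expression | Read-out basis: % inhibition of basal luciferase versus +RORA/-RORA DMSO controls | Repeats: One measurement per compound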
Large screens that a line does not name were inactive.

Cc1cc(NO)nc(-c2ccc(Br)cc2)n1	none
CN(C)S(=O)(=O)n1cnc(-c2ccccc2)c1-c1ccccc1	none
O=C(c1cc(-c2cccs2)on1)N1CCCc2ccccc21	none
COCCn1c(SCC(=O)Nc2cccc(C)c2)nnc1C(C)C	none
CCC(=O)Nc1ccc(C(=O)Nc2ccc3c(c2)OCO3)cc1	none
CC1CCCN(c2ncnc3c2cnn3-c2ccccc2)C1 (stereo unspecified)	RORa inhibitor 56.6
Cc1oc2cc3c(C(=O)OCCN(C)C)c(C)oc3cc2c1C(=O)OCCN(C)C	RORa inhibitor 82
Cn1c(=O)c2c3c(sc2n2c(SCC(=O)c4ccc(Cl)cc4)nnc12)COC(C)(C)C3	none
CCCCC(=O)Nc1cccc(NC(=O)c2ccc3c(c2)OCO3)c1	none
Cc1cccc(NC(=O)CSc2nnc(-c3ccc(S(=O)(=O)N4CCOCC4)cc3)n2C)c1	none
CCC(CO)NCCNC(CC)CO (stereo unspecified)	none
Cc1nn(Cc2nc(-c3cccs3)no2)c(C)c1Br	none
O=C(CSc1cn(Cc2ccccc2)c2ccccc12)Nc1nccs1	none
COc1cc2c(cc1OC)CN(C(=O)COc1ccc(C)c(C)c1)CC2	none
CCc1ccc(NC(=O)CSc2nnc(Cc3cccn3C)n2-c2ccc(F)cc2)cc1	none
COc1nc(-c2ccccc2)cc(-c2ccc(OC)c(OC)c2)n1	none
Cc1nnc(SCC(=O)NCCc2ccccc2)[nH]c1=O	none
CC1(C)COCN1S(=O)(=O)c1ccc(C(=O)Nc2nnc(-c3ccc(Cl)s3)o2)cc1	RORa inhibitor 52.9
CCN(CC)c1ccc(-c2nc3cnccc3n2C)cc1	none
CN1CCN(c2ccccc2NC(=O)c2cccc(OCc3ccccc3)c2)CC1	none
CCC(C)(C(=O)NC1CCCCC1)N(C(=O)c1cnccn1)c1c(C)n(C)n(-c2ccccc2)c1=O (stereo unspecified)	none
CCCCN(CCCC)S(=O)(=O)c1ccc(C(=O)Nc2nnc(CSC)o2)cc1	RORa inhibitor 61.3
CC(C)NC(=O)c1cc(=O)n(C)c(=O)n1C	none
Cc1ccc(-n2nnnc2SCC(=O)N2CCN(C(=O)c3ccco3)CC2)c(C)c1	none
COc1ccc(CNc2cc(C)nc3ncnn23)c(OC)c1	RORa inhibitor 67
CC(C)(C)c1ccc(-c2nnc(SCC(=O)O)n2N)cc1	none
Cc1ccc2oc(Nc3nc(C)cc(C)n3)nc2c1	none
NC(=O)CSc1nc2sc3c(c2c2ncnn12)CCCC3	none
O=C(O)CSCC(=O)Nc1cccc2ccccc12	none
O=C(NC1CCCCC1)C1CCN(S(=O)(=O)N2CCOCC2)CC1	none
O=C(CN(CCO)c1ccccc1)NC12CC3CC(CC(C3)C1)C2	none
CCc1nn2c(=O)cc(N3CCN(c4cc(C)nc5ccccc45)CC3)nc2s1	none
Cc1cccc(-n2ncc3c(N(C)Cc4ccccc4)ncnc32)c1	none
CCOC(=O)C1=C(C)N(c2ccccc2)C(=O)C1CC(=O)O (stereo unspecified)	none
CCC1CCCCN1C(=O)CSc1nc(N)c(NC(=O)c2ccc(OC)c(OC)c2)c(=O)[nH]1 (stereo unspecified)	none
COc1ccc2c(c1)sc1nc(-c3ccccc3)cn12	RORa inhibitor 92
CCc1ccc(-c2nnn(CCC(=O)OC)n2)cc1	RORa inhibitor 53
Cc1cc(Br)c(S(=O)(=O)n2nnc3ccccc32)cc1C	none
O=c1[nH]c(CN2CCN(Cc3ccc4c(c3)OCO4)CC2)nc2sc3c(c12)CCC3	none
CCOc1ccc(NC(=O)C2CC(=O)N(C(C)C)C2)cc1 (stereo unspecified)	none
CC(C)NCC(O)Cn1c2c(c3ccccc31)CCc1c-2cnn1-c1ccccc1 (stereo unspecified)	RORa inhibitor 68
CCNc1nc(-c2ccc(Cl)cc2)cs1	none
CCc1c(C)nc2cc(-c3ccc(OC)cc3)[nH]n2c1=O	none
Cc1c(C(=O)Nc2ccccc2)sc2nc(-c3ccccc3)cn12	none
CS(=O)(=O)c1nc(-c2ccco2)cc(C(F)(F)F)n1	RORa inhibitor 54
Fc1ccc(-c2nnc(-c3ccc(Cl)cc3)o2)cc1	none
O=S(=O)(C/C(=C/CO)S(=O)(=O)c1ccccc1)c1ccccc1	RORa inhibitor 89
COc1cccc2sc(Nc3nc(-c4ccccn4)cs3)nc12	RORa inhibitor 68.7
Cn1cc(S(=O)(=O)NCc2cccs2)c(=O)n(C)c1=O	none
COc1ccc(N(C(=O)Cn2nnc3ccccc32)C(C(=O)NCc2ccco2)c2ccc(C)o2)cc1 (stereo unspecified)	none
O=C(NC1CCCC1)C1C2C=CC(C2)C1C(=O)N1CCOCC1 (stereo unspecified)	none
CCCOc1ccccc1C1CC(=O)Nc2cc3c(cc21)OCCO3 (stereo unspecified)	RORa inhibitor 59.8
NC(=O)CSc1nnc(Cc2ccc3c(c2)OCO3)n1C1CCCCC1	none
COc1cc(CSc2nnnn2-c2ccc(C)cc2)cc(OC)c1OC	RORa inhibitor 72.1
Cc1nc2c(c(=O)n1CC1CCCO1)c1nc3ccccc3nc1n2CC(C)C (stereo unspecified)	none
Cc1nc2ccc(NC(=O)Cc3cccs3)cc2s1	none
CN(C)CCOC(=O)C1(c2ccccc2)CCOCC1	none
Cc1nc2sccn2c1-c1csc(NCc2ccccc2)n1	RORa inhibitor 62.6
COC(=O)c1cccc(OC(N)=O)c1	none
CCCS(=O)(=O)c1nnnn1-c1cccc(OC)c1	RORa inhibitor 82
COc1cc(NC(=O)Cn2c(-c3cncs3)nc3ccccc32)cc(OC)c1OC	none
Cc1csc(SCC(=O)c2cc(C)n(Cc3cccs3)c2C)n1	RORa inhibitor 77.1
COc1cccc(-c2nc(-c3ccccc3)no2)c1	none
CCOC(=O)c1[nH]c(C)c(C(=O)Nc2cccc(Cl)c2C)c1C	none
O=C(Cc1ccccc1)Nc1nc(-c2cccs2)cs1	none
Cc1cc(C)n(-c2ncnc3c2oc2ccccc23)n1	none
CCN1CCN(C(CNS(=O)(=O)c2ccc(OC)cc2)c2cccnc2)CC1 (stereo unspecified)	none
O=C(C1CCC(=O)N1Cc1ccccc1Cl)N1CCN(c2cccc(Cl)c2)CC1 (stereo unspecified)	none
CCOc1ccc2nc(N3CCCC(C(=O)NCCCN4CCOCC4)C3)sc2c1 (stereo unspecified)	none
CCOC(=O)c1ccc(NS(=O)(=O)N2CCCCCC2)cc1	none
O=C(NCC1CCCO1)c1cccc(-n2cnnn2)c1 (stereo unspecified)	none
CN1C=CC(=C2C(=O)c3ccccc3C2=O)C=C1	none
CCOc1ccccc1C1C(C(=O)Nc2ccc(OC)cc2)=C(C)Nc2nc(CCCO)nn21 (stereo unspecified)	none
Cc1cc(C(=O)COC(=O)c2ccc3c(c2)OCO3)c(C)n1Cc1cccs1	none
CCC(C)C(NC(=O)OC(C)(C)C)C(=O)NC(C(=O)N1CCCC1C(N)=O)C(C)CC (stereo unspecified)	none
c1ccc(-c2cnnc(N3CCCCC3)n2)cc1	none
Cn1c(-c2ccccc2)cc2c3no[n+]([O-])c3ccc21	RORa inhibitor 66
COc1ccc(-c2cc(=O)c3ccccc3s2)cc1	none
Cc1cc(C(F)(F)F)c2c(N)c(C(=O)Nc3cc(C)on3)sc2n1	none
O=C(Nc1nc2ccccc2[nH]1)c1ccccc1F	RORa inhibitor 86.5
CCCCc1ccc(NC(=O)C2CCCO2)cc1 (stereo unspecified)	none
CCOc1nc(-c2ccccc2)ccc1-c1noc(COC)n1	none
COc1ccc(S(=O)(=O)NCCc2ccc(F)cc2)cc1	none
O=C(Nc1nc2ccccc2[nH]1)c1ccc(F)cc1	RORa inhibitor 53.6
CCOC(=O)CN1CC23C=CC(O2)C(C(=O)Nc2ccc(F)c(C)c2)C3C1=O (stereo unspecified)	none
COc1cc2ccccc2cc1C(=O)Nc1cccnc1	none
